This passage reports Relative potency and IC50 results from ChEMBL document CHEMBL1125180, “3-Hydroxy-3-methylglutaryl-coenzyme A reductase inhibitors. 8. Side chain ether analogues of lovastatin” (J Med Chem, 1991).

Structures are written as SMILES.

A short description of test [1]: The relative potency by comparing its IC50 value with that of mevastatin. The method, boiled down: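 Compounds were tested in salt form for intrinsic inhibition of HMG-CoA reductase. Mevastatin (compactin) was run alongside in the same test and set to a relative potency of 100. Each compound's relative potency was derived by comparing its IC50 with that of mevastatin.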

Test [2] addresses T1, 3-hydroxy-3-methylglutaryl-coenzyme A reductase (Rattus norvegicus, UniProt P51639).
T1 sequence (P51639 whole entry): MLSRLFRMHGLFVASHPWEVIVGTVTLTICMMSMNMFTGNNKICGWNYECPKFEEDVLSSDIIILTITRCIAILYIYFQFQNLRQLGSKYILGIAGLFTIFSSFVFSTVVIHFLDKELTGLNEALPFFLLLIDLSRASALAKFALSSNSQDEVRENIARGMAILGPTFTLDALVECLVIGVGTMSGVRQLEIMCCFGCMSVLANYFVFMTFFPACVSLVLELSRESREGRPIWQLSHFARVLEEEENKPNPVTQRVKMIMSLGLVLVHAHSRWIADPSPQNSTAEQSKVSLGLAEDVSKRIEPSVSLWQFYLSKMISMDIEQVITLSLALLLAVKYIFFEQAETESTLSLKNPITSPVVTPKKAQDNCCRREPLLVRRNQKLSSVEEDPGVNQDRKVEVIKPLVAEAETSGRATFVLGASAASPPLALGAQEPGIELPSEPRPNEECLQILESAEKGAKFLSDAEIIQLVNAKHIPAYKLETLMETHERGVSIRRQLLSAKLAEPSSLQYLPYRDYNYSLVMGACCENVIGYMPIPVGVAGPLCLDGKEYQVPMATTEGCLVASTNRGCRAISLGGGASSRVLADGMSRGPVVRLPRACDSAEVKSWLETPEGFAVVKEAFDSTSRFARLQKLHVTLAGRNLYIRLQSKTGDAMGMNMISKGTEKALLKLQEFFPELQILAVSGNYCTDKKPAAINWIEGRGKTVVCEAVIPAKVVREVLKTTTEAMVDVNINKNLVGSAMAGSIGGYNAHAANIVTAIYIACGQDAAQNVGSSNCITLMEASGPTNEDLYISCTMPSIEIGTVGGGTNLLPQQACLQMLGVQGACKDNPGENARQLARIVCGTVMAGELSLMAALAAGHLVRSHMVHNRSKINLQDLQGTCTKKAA
In words: In vitro inhibitory activity against rat liver HMG-CoA reductase enzyme.

Molecule `C[C@H]1C=C2C=C[C@H](C)[C@H](CC[C@@H]3C[C@@H](O)CC(=O)O3)[C@H]2[C@@H](OC(=O)Cc2ccccc2)C1` registered a Relative potency in test [1] of 29. `C=C(C)CO[C@H]1C[C@@H](C)C=C2C=C[C@H](C)[C@H](CCC3C[C@@H](O)CC(=O)O3)[C@H]21` (some centres not stated) came in with an IC50 in test [2] of 0.36 µM. The Relative potency in test [1] stood at 1.5. `CC(=O)O[C@H]1C[C@@H](C)C=C2C=C[C@H](C)[C@H](CCC3C[C@@H](O)CC(=O)O3)[C@H]21` (some centres not stated) had an IC50 in test [2] of 0.269 µM. This molecule also registered a Relative potency in test [1] of 2.1. The matching figures for `C[C@H]1C=C2C=C[C@H](C)[C@H](CCC3C[C@@H](O)CC(=O)O3)[C@H]2[C@@H](OCc2ccc(F)cc2)C1` (some centres not stated): 0.0047 µM and 119. The molecule `C=CCC(=O)O[C@H]1C[C@@H](C)C=C2C=C[C@H](C)[C@H](CCC3C[C@@H](O)CC(=O)O3)[C@H]21` (some centres not stated) showed a concentration for half-maximal inhibition (IC50) in test [2] of 0.0029 µM. The Relative potency in test [1] was found to be 187. Regarding `C[C@H]1C=C2C=C[C@H](C)[C@H](CCC3C[C@@H](O)CC(=O)O3)[C@H]2[C@@H](OCc2ccc(Cl)cc2)C1` (some centres not stated), half-maximal inhibition in test [2] (IC50) was put at 0.17 µM. In test [1], this molecule gave a Relative potency of 8.5. With `C[C@H]1C=C2C=C[C@H](C)[C@H](CCC3C[C@@H](O)CC(=O)O3)[C@H]2[C@@H](OCc2ccccc2)C1` (some centres not stated), the IC50 in test [2] was found to be 0.027 µM. The molecule also gave a Relative potency in test [1] of 20. The matching figures for `CO[C@H]1C[C@@H](C)C=C2C=C[C@H](C)[C@H](CCC3C[C@@H](O)CC(=O)O3)[C@H]21` (some centres not stated): 2.81 µM and 0.2. In the case of `C=CCO[C@H]1C[C@@H](C)C=C2C=C[C@H](C)[C@H](CCC3C[C@@H](O)CC(=O)O3)[C@H]21` (some centres not stated), inhibition in test [2] was half-maximal at 0.37 µM (IC50). Also, the Relative potency in test [1] stood at 1.5.
